Bioassay records as filed in PubChem BioAssay.
Sampled rows, rich in hits. Any-hit rate of the full collection: about 1.3%.
JMJD2C inh: inhibitors of human GASC-1 (JMJD2C) demethylase. Q9H3R0. GST-JMJD2C(1-420) H3K9me3 demethylation, DELFIA europium. inhibition, % at 2.35 µM. 0.069% of 330,000 active. AID 2099;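 active = more than half of a compound's replicate wells show inhibition beyond 50%, single wells judged on their own value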;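 also: signal counts dimethyl H3K9 product captured on neutravidin plate; 0% = median of DMSO wells and 100% = 0.3 times that DMSO median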
Target sequence (Q9H3R0 1-420 limits assumed): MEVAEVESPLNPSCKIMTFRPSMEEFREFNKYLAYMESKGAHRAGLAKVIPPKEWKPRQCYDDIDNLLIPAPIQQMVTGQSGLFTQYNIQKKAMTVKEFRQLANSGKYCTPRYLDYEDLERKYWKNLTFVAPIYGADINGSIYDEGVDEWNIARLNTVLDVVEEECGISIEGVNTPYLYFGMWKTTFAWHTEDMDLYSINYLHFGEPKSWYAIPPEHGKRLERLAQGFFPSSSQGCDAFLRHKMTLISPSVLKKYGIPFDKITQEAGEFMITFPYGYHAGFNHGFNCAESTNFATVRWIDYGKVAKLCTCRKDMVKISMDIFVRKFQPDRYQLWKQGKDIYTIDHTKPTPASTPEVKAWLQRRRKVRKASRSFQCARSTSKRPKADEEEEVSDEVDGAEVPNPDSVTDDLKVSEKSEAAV
Hep lipid drop: modulators of hepatic lipid droplet formation; AML12 mouse hepatocytes, oleate lipid droplets, BODIPY imaging; AID 1656; 0.4% of 240,000 active; inhibition, % at 6.5 µM;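 active = lipid droplet intensity inhibited by at least 50%, with more than 500 cells counted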
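Assay system: AML12 mouse liver cells | Compound: 6.5 µM single-point dosing | Schedule: Overnight exposure | Technique: Fluorescence imaging, 20x objective, two fields per well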
procasp7 counter: counter-screen for procaspase-3 activators: activators of human procaspase-7; recombinant procaspase-7, Ac-DEVD-pNA absorbance 405 nm; D23A/D198A/D206A triple mutant, cannot self-cleave; scale: DMSO 0, 5 µM enzyme 100; 0.093% of 330,000 active; activation, % at 8.5 µM; AID 463210;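 active = percent activation above the screen-wide mean plus 3 SD, cut at about 25% in these data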
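Material: Procaspase-7 triple mutant (PC-7 D3A) | Quantity: 2 µM procaspase-7 mutant as dispensed | Reagent: DEVD-pNA substrate | Times: 1 h preincubation, 2 h reaction | Technique: 405 nm absorbance of p-nitroaniline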
proCasp3 act: activates human procaspase-3; recombinant procaspase-3 D3A, Ac-DEVD-pNA absorbance 405 nm; activation, % at 8.5 µM; 0.11% of 330,000 active;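 active = activation above the mean of all tested compounds plus 3 SD, cut at about 21% in these data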;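 also: 0% = DMSO alone and 100% = DMSO wells spiked with extra 5 µM PC-3 D3A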
Target sequence (P42574 whole entry D9A/D28A/D175A): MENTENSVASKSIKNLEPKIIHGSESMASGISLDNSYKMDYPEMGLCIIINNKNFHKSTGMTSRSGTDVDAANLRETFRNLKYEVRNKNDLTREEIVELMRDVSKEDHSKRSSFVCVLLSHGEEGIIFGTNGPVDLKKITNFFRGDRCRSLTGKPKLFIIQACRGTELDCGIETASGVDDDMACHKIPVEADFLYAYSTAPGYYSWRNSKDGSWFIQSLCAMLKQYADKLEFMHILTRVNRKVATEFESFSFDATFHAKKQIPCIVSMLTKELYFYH
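material = Procaspase-3 D3A mutant | probe or stimulus = Ac-DEVD-pNA | compound = single dose, 8.5 µM nominal compound, 0.8% DMSO | timing = 1 h preincubation, 2 h reaction | measured by = 405 nm absorbance of p-nitroaniline, reads at 0 and 120 min | benchmarks = DMSO-only low control, 5 µM PC-3 D3A high control | repeats = singlicate, each compound tested once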
GRK2 inh: human GRK2 inhibition via aptamer displacement; bead flow cytometry, FAM-aptamer displacement from GRK2; 0.59% of 330,000 active; inhibition of aptamer binding, % at 10 µM; AID 488847;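 active = inhibition of aptamer binding above 40%, roughly 3 SD of noise, on plates passing a quality check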;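 also: median bead fluorescence of bound FAM aptamer so fluorescent compounds give negative values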
VLA-4 inh: inhibition in a human VLA-4 binding assay | P13612 | VLA-4 expressing cells, ligand binding flow cytometry | inhibition, % (about 7 µM as worked out from the volumes in the protocol) | 0.2% of 330,000 active; in the data active = inhibition above about 50%
GRK2 CP1: confirmation of human GRK2 inhibitors displacing RNA aptamer. shares compounds with GRK2 inh. AID 504451. 4% of 2,000 active. aptamer displacement, % at 10 µM. bead-bound GRK2, FAM-aptamer displacement, flow cytometry;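 active = aptamer displacement above 40%, near three times the noise of non-fluorescent compounds, on plates passing quality checks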;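 also: negative values mostly reflect intrinsic compound fluorescence rather than true enhancement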
Aptamer quench 1: quenches fluorescent RNA aptamer, GRK2 hit artifact; Fluorescent RNA aptamer beads, quenching, flow cytometry; hits give high values; fluorescence change (kMESF span), kMESF (no concentration beside the values); shares compounds with GRK2 inh; 110 tested, under 10 active;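 active = compounds whose bead fluorescence drops by more than 37 kMESF across the dose range, marking them as dye quenchers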
FAM quench CP1: counter-screen for GRK2 aptamer inhibitors: fluorescent aptamer quenchers | shares compounds with GRK2 inh | Carboxyfluorescein RNA aptamer on beads, flow cytometry quenching; hits give low values | fluorescence response (% of DMSO), % at 10 µM | 2,000 tested, under 10 active;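 active = compounds that quench the bead-bound fluorescent RNA probe, cutting fluorescence to under half of the solvent control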;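 also: counterscreen run without GRK2 so only probe quenching by compound is measured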
GRK2 CP2: human GRK2 inhibition confirmation, cherry pick 2 | bead-bound GRK2, FAM-aptamer displacement, flow cytometry | inhibition of aptamer binding, % at 10 µM | 360 tested, under 10 active | shares compounds with GRK2 inh | AID 504782;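 active = inhibition of aptamer binding above 40%, about triple the noise seen with nonglowing compounds, on plates passing quality control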;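 also: negative values mostly come from compounds that fluoresce themselves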
FAM quench CP2: aptamer fluorescence quenching in GRK2 counter-screen; AID 588494; shares compounds with GRK2 inh; fluorescence response vs DMSO, % at 10 µM; 360 tested, under 10 active; carboxyfluorescein RNA aptamer beads, flow cytometry quenching; hits give low values;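 active = response vs DMSO under 50%, meaning signal dropped by over half, treated as fluorescence quencher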;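 also: labelled aptamer on streptavidin beads without GRK2 as a quench counter-screen; 100% = bead fluorescence of DMSO wells and lower means quenching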
The depositor's hits bear a star; ? = inconclusive; / = no result given.

SMILES	JMJD2C inh	Hep lipid drop	procasp7 counter	proCasp3 act	GRK2 inh	VLA-4 inh	GRK2 CP1	FAM quench CP1	others
Cc1cc2nc(N3C(=O)CNC3=S)sc2cc1C	12.5	-3.3	1.7	-3.6	75.0*	-11.4	-1.3	97.0
O=C(/C=C/c1ccccc1)c1ccccc1	?	6.5	-10.5	6.8	3.0	11.7	/	/
CN(Cc1cnn(C)c1)C(=O)C1CCC(=O)N(Cc2ccc(Cl)cc2)C1 (stereo unspecified)	4.4	-73.5	1.9	3.3	0.0	4.0	/	/
CCOC(=O)c1cc(-c2ccccc2C)n(CC2CC(c3cccc([N+](=O)[O-])c3)=NO2)n1 (stereo unspecified)	4.6	/	1.1	1.4	1.0	13.1	/	/
Cc1ccc(S(=O)(=O)NCc2ccc(C(=O)NC3CCC(O)CC3)cc2)cc1C (stereo unspecified)	-5.4	/	10.9	5.2	1.0	15.0	/	/
Cc1nc2ccccc2c(=O)n1/N=C/c1ccccc1	2.7	/	0.6	-1.8	0.0	15.9	/	/
O=C(Nc1ccc(N2CCCCC2)c(Cl)c1)c1cccnc1	3.2	/	4.1	-3.6	18.0	-58.6	/	/
COc1ccc(C(=S)Nc2ccc(C)cc2)cc1	11.1	/	-22.2	-7.4	100.0*	-6.6	-2.0	98.3
Cc1c(O)ccc2c(CC(=O)N[C@@H](Cc3ccc(O)cc3)C(=O)O)cc(=O)oc12	0.7	8.3	/	/	3.0	-1.6	/	/
CCn1c(=O)c(C(=O)NNC(=O)c2cccc(Cl)c2)c(O)c2ccccc21	2.6	-8.7	5.1	0.8	54.0*	-0.5	-8.7	105.0
Cn1c(N)c(C(=O)COC(=O)CCCN2C(=O)c3ccccc3C2=O)c(=O)n(C)c1=O	-22.7	3.8	-2.0	3.4	93.0*	4.0	0.9	99.1
O=C(CCc1nc(-c2ccccc2Cl)no1)NCCc1ccccc1	18.0	2.2	5.9	9.1	2.0	4.5	/	/
Cc1cnc(C(=O)OCC(=O)N(Cc2ccccc2)C(C)C)cn1	-23.2	-1.1	10.7	-3.2	42.0*	-22.0	5.3	96.8
COc1cccc(C(=O)N/N=C/c2ccc(Oc3ccc([N+](=O)[O-])cn3)c(OC)c2)c1	7.4	15.6	-8.6	-1.8	0.0	2.4	/	/
Cc1c(NC(=O)Nc2ccccc2[N+](=O)[O-])c(=O)n(-c2ccccc2)n1C	4.1	4.0	-1.9	4.4	13.0	-0.3	1.2	101.2
O=[N+]([O-])c1ccc(N2N=C(c3ccccc3)CC2c2ccccc2O)cc1 (stereo unspecified)	-3.4	8.4	/	/	3.0	-151.0	/	/
O=C(CCCN1C(=O)/C(=C\c2ccco2)SC1=S)Nc1ccc(O)cc1C(=O)O	-22.4	-0.3	-22.7	-11.0	45.0*	2.3	-18.5	93.1
COc1cc(-c2ccc3c(=O)c4ccccc4sc3c2)cc(OC)c1OC	7.3	/	-0.7	-2.3	100.0*	-10.8	/	/	GRK2 CP2=-10.8;FAM quench CP2=99.0
Cc1cc(NC(=O)CSc2nc3c(c(-c4cccnc4)c2C#N)CCC3)no1	-32.1	2.5	10.9	8.7	77.0*	0.7	0.6	89.6
Cc1ccc(C(=O)Nc2cccc(-c3ccc(N4CCOCC4)nn3)c2)cc1[N+](=O)[O-]	4.0	/	3.1	-2.0	0.0	-12.8	/	/
COc1cccc(NC(=O)CCCCCN2C(=O)[C@@H]3Cc4ccccc4CN3C2=O)c1	1.7	0.7	6.1	10.8	0.0	10.9	0.6	93.8
CCc1ccc(NS(=O)(=O)c2ccc3c(c2)CCN3C(=O)CCC(=O)O)cc1	-10.6	-0.6	2.4	6.7	52.0*	0.0	/	/	GRK2 CP2=6.0;FAM quench CP2=102.0
Cc1cc2ccccc2n1CCNC(=O)c1ccccc1	-5.6	/	6.4	1.1	100.0*	-15.6	29.5	102.1	Aptamer quench 1=-1.8
Cc1cc(C)c(S(=O)(=O)Nc2ccccc2C(=O)OCC(=O)NCc2ccccc2)c(C)c1	-9.6	-40.7	6.8	7.6	0.0	23.4	/	/
O=C(Nc1ccccc1N1CCOCC1)c1cc(=O)[nH]c2ccccc12	4.2	/	-7.0	0.4	82.0*	-18.6	5.7	99.1
SMILES	JMJD2C inh	Hep lipid drop	procasp7 counter	proCasp3 act	GRK2 inh	VLA-4 inh	GRK2 CP1	FAM quench CP1	others
COc1ccc(OC)c(C(C(=O)NC2CCCCC2)N(C(=O)c2snc(C(N)=O)c2N)c2ccccc2OC)c1 (stereo unspecified)	-10.4	-20.9	-4.1	-0.4	0.0	4.6	/	/
O=S(=O)(c1ccc2c(c1)CCN2)N1CCOCC1	-3.4	/	16.3	1.1	1.0	7.2	/	/
COc1cccc(C(=O)OCC(=O)c2c[nH]c3ccccc23)c1OC	/	/	11.2	3.5	43.0*	-11.1	-6.6	121.8
COC(=O)C1=CN(Cc2ccccc2)C=C(C(=O)OC)C1c1ccc(O)c(OC)c1	-2.2	-5.1	-1.7	-4.5	2.0	14.6	/	/
COc1ccc(-c2nn(-c3ccccc3)cc2CNCc2cccnc2)c(F)c1	-13.7	1.9	3.4	-9.1	47.0*	5.1	-4.2	100.6
CC(/C=C/c1ccco1)=N/NC(=O)CNc1ccccc1C	-7.9	11.3	9.0	9.3	0.0	6.4	/	/
Cc1cc(C)cc(NC(=O)CSc2nc3nc(C)cc(C)n3n2)c1	-2.4	/	-0.9	-1.8	41.0*	6.7	-1.9	105.5
COc1ccc2[nH]c3c(=O)n(/N=C/c4ccc(OC)c(CN5CCCC5)c4)c(C)nc3c2c1	0.2	-39.3	10.4	0.2	59.0*	-2.4	-43.2	101.0
CC(=O)CCN1C(=O)NC2(CCCc3ccccc32)C1=O (stereo unspecified)	10.7	-0.7	5.5	5.4	58.0*	-3.9	/	/	GRK2 CP2=-32.9;FAM quench CP2=99.0
CC1(C)Cc2c(sc(NC(=O)COc3cccc4ccccc34)c2C#N)C(C)(C)N1	10.2	-17.5	0.3	2.1	63.0*	-1.0	-34.8	131.0
O=C(Nc1ccccn1)c1cc(-c2cccc(Cl)c2)nc2ccccc12	3.5	/	2.7	1.3	0.0	0.5	/	/
CCN(CC(=O)Nc1ccc(NC(C)=O)cc1)C(=O)c1ccc(COc2ccccc2)o1	-2.4	/	-1.0	-3.5	3.0	15.0	/	/
